In ChEMBL document CHEMBL3593221, “Design, synthesis and preliminary biological evaluation of indoline-2,3-dione derivatives as novel HDAC inhibitors” (Bioorg Med Chem, 2015):

Assays:
[1] = biological target: Histone deacetylase (HDAC1 and HDAC2) (Homo sapiens, UniProt Q13547+Q92769); experiment: Inhibition of HDAC1/2 in human HeLa cell nuclear extract using Boc-Lys (acetyl)-AMC as substrate preincubated for 30 mins before substrate addition measured after 20 mins by UV-vis spectrophotometer analysis; assay type: cell-based
PC-3 = experiment: Antiproliferative activity against human PC3 cells after 48 hrs by MTT assay; assay type: functional, cell-based; settings: PC-3, 48 h
MDA-MB-231 = experiment: Antiproliferative activity against human MDA-MB-231 cells after 48 hrs by MTT assay; assay type: functional, cell-based; settings: MDA-MB-231, 48 h
K562 = experiment: Antiproliferative activity against human K562 cells after 48 hrs by MTT assay; assay type: functional, cell-based; settings: K562, 48 h
U-937 = experiment: Antiproliferative activity against human U937 cells after 48 hrs by MTT assay; assay type: functional, cell-based; settings: U-937, 48 h
[2] = Antiproliferative activity against human H7402 cells after 48 hrs by MTT assay; assay type: functional, cell-based; settings: H7402, 48 h
How it was run: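 Cells kept in RPMI1640 with 10% FBS at 37 °C, 5% CO2. Seeded 5000 per well and allowed at least 4 h to settle, then exposed to a range of compound concentrations for 48 h. 1% MTT solution added for 4 h, formazan dissolved in DMSO over 15 min, OD read at 570 nm. Values are the mean of three experiments.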

MCF7 = experiment: Antiproliferative activity against human MCF7 cells after 48 hrs by MTT assay; assay type: functional, cell-based; settings: MCF7, 48 h
HeLa = experiment: Antiproliferative activity against human HeLa cells after 48 hrs by MTT assay; assay type: functional, cell-based
HEL = experiment: Antiproliferative activity against human HEL cells after 48 hrs by MTT assay; assay type: functional, cell-based
[3] = Antiproliferative activity against human KG1 cells after 48 hrs by MTT assay; assay type: functional, cell-based; settings: KG-1, 48 h
[4] = Antiproliferative activity against human ES2 cells after 48 hrs by MTT assay; assay type: functional, cell-based; settings: ES-2, 48 h
HCT-116 = experiment: Antiproliferative activity against human HCT116 cells after 48 hrs by MTT assay; assay type: functional, cell-based; settings: HCT-116, 48 h
[5] = Antiproliferative activity against human 3AO cells after 48 hrs by MTT assay; assay type: functional, cell-based
[6] = Antitumor activity against human H7402 cells xenografted in mouse assessed as tumor increment ratio at 100 mg/kg/day, po for 16 days relative to control; assay type: functional
How it was run: (§1)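 Male athymic nude mice, 4-6 weeks old, inoculated subcutaneously in the right axilla with 6.88×10^7 H7402 cells. After 8 days, at about 140 mm³ mean tumor volume, mice were randomized to groups of seven. Daily gavage for 16 days; controls received an equal volume of PBS. Tumors were measured by caliper every three days, V=ab²/2. T/C% = treated RTV/control RTV, where RTV = Vt/V0. Two-tailed t test.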

Mus musculus [7] = experiment: Toxicity in human H7402 cells xenografted mouse assessed as change in body weight at 100 mg/kg/day, po for 16 days; assay type: organism-based; settings: in vivo, 384 h
How it was run: (§2)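 H7402 subcutaneous xenograft in male athymic nude mice, seven per group, started once tumors reached about 140 mm³. Compound given daily by gavage for 16 days; controls received an equal volume of PBS. Body weight recorded every three days, and toxicity monitored during treatment.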

Mus musculus [8] = experiment: Toxicity in human H7402 cells xenografted mouse assessed as change in toxic effect at 100 mg/kg/day, po for 16 days; assay type: organism-based; settings: in vivo, 384 h; how it was run: as §2
Histone deacetylase 1 = Histone deacetylase 1 (Homo sapiens, UniProt Q13547); experiment: Inhibition of HDAC1 (unknown origin) using Boc-Lys (acetyl)-AMC as substrate preincubated for 30 mins before substrate addition measured after 20 mins by UV-vis spectrophotometer analysis
Histone deacetylase 1, sequence (Q13547 whole entry): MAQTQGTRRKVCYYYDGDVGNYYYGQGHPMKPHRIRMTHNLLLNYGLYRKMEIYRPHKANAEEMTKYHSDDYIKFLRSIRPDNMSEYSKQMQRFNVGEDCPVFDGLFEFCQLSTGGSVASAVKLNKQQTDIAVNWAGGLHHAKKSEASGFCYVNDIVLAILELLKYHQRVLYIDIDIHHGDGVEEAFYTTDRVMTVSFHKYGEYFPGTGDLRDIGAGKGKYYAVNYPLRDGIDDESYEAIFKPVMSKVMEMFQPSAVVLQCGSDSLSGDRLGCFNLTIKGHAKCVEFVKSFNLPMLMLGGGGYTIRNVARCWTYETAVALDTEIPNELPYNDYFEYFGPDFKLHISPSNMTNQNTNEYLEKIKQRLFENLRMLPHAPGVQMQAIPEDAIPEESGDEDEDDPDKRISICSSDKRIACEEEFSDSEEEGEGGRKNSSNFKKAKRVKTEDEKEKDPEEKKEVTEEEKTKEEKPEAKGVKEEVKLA

Histone deacetylase 3 = Histone deacetylase 3 (Homo sapiens, UniProt O15379); experiment: Inhibition of HDAC3 (unknown origin) using Boc-Lys (acetyl)-AMC as substrate preincubated for 30 mins before substrate addition measured after 20 mins by UV-vis spectrophotometer analysis
Histone deacetylase 3, sequence (O15379 whole entry): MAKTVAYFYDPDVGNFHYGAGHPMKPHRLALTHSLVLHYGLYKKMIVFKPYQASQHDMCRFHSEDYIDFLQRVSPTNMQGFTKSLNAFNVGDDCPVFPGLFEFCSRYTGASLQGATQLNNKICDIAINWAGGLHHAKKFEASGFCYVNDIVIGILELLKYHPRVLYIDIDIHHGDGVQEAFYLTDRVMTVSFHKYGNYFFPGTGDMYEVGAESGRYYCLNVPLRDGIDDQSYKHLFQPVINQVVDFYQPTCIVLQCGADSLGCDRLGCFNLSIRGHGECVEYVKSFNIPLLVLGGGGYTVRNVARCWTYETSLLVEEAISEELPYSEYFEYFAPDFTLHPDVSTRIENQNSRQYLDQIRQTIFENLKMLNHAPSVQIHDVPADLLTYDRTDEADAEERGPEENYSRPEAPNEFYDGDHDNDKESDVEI

[9] = biological target: T1, Protein deacetylase HDAC6 (Homo sapiens, UniProt Q9UBN7); experiment: Inhibition of HDAC6 (unknown origin) using Boc-Lys (acetyl)-AMC as substrate preincubated for 30 mins before substrate addition measured after 20 mins by UV-vis spectrophotometer analysis
T1 sequence (Q9UBN7 whole entry): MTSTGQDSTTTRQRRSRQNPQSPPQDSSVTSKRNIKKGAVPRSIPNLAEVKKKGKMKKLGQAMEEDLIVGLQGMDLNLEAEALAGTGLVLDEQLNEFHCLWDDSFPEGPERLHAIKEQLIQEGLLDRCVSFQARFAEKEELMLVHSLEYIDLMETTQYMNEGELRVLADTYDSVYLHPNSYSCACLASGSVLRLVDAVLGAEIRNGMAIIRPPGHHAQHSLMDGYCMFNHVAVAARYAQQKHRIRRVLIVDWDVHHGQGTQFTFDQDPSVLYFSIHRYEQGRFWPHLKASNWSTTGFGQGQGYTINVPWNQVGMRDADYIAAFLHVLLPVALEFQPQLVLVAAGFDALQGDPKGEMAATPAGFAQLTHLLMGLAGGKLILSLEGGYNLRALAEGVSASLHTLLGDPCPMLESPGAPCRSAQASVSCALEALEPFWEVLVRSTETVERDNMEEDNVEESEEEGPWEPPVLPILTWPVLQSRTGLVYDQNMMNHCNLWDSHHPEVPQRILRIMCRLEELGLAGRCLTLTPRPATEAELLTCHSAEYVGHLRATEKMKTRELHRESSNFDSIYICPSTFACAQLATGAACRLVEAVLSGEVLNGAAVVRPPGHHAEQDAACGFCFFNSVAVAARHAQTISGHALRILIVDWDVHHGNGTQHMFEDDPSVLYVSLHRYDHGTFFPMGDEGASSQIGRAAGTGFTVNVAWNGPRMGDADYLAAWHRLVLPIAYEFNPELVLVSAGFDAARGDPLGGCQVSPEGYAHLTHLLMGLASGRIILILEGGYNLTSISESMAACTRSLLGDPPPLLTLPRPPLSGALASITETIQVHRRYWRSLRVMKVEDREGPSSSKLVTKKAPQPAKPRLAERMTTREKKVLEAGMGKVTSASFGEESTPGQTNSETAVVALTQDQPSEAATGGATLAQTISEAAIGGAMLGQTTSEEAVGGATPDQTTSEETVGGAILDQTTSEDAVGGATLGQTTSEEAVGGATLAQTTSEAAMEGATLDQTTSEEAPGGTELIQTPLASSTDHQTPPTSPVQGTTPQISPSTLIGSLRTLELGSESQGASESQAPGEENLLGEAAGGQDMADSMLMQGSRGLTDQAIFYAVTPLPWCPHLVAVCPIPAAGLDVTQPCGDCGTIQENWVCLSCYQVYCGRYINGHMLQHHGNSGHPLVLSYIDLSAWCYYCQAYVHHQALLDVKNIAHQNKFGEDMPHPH

[10] = Antitumor activity against human H7402 cells xenografted in mouse assessed as tumor increment ratio at 60 mg/kg/day, po for 16 days relative to control; assay type: functional; how it was run: as §1
Mus musculus [11] = experiment: Toxicity in human H7402 cells xenografted mouse assessed as change in body weight at 60 mg/kg/day, po for 16 days; assay type: organism-based; settings: in vivo, 384 h; how it was run: as §2
Mus musculus [12] = experiment: Toxicity in human H7402 cells xenografted mouse assessed as change in toxic effect at 60 mg/kg/day, po for 16 days; assay type: organism-based; settings: in vivo, 384 h; how it was run: as §2

IC50 [1]	IC50 (PC-3)	IC50 (MDA-MB-231)	IC50 (K562)	IC50 (U-937)	IC50 (MCF7)	IC50 (HeLa)	IC50 (HCT-116)	SMILES	IC50 [2]	IC50 (HEL)	IC50 [3]	IC50 [4]	IC50 [5]	other results
0.0216 µM	17.7 µM	24.1 µM	3.91 µM	0.66 µM	6.13 µM	> 50 µM	80.2 µM	O=C(CN1C(=O)C2(OCCCCO2)c2cc(Br)ccc21)Nc1ccc(C(=O)NO)cc1	0.75 µM	0.64 µM	5.49 µM	3.6 µM	27.2 µM	–
0.31 µM	–	–	–	–	–	–	–	O=C(CN1C(=O)C2(OCCO2)c2ccccc21)Nc1ccc(C(=O)NO)cc1	–	–	–	–	–	–
0.22 µM	–	–	–	–	–	–	–	O=C(/C=C/c1ccc(NC(=O)CN2C(=O)C3(OCCO3)c3cc(Br)ccc32)cc1)NO	–	–	–	–	–	–
> 50 µM	–	–	–	–	–	–	–	O=C(CNC(=O)CN1C(=O)C2(OCCO2)c2cc(Br)ccc21)NO	–	–	–	–	–	–
0.31 µM	4.43 µM	82.7 µM	0.44 µM	1.08 µM	5.23 µM	26.6 µM	0.64 µM	Nc1ccccc1NC(=O)c1ccc(NC(=O)CN2C(=O)C3(OCCCO3)c3cc(Br)ccc32)cc1	1.95 µM	–	5.92 µM	6.49 µM	9.71 µM	–
0.37 µM	–	–	–	–	–	–	–	O=C(CN1C(=O)C2(OCCO2)c2cc(Cl)ccc21)Nc1ccc(C(=O)NO)cc1	–	–	–	–	–	–
0.01013 µM	1.91 µM	101 µM	0.18 µM	0.14 µM	52.6 µM	2.79 µM	1.26 µM	O=C(CCN1C(=O)C2(OCCCO2)c2cc(Br)ccc21)Nc1ccc(C(=O)NO)cc1	5.33 µM	0.33 µM	0.32 µM	2.8 µM	3.25 µM	IC50 (Histone deacetylase 1): 0.201 µM; IC50 (Histone deacetylase 3): 0.025 µM; IC50 [9]: 0.126 µM; T/C [10]: 62.5%; Activity (Mus musculus [11]): Non-toxic; Activity (Mus musculus [12]): Non-toxic
0.12 µM	–	–	–	–	–	–	–	O=C(CN1C(=O)C2(OCCO2)c2cc(Br)ccc21)Nc1ccc(C(=O)NO)cc1	–	–	–	–	–	–
0.013 µM	11 µM	44.7 µM	1.94 µM	0.4 µM	8.58 µM	12.1 µM	60.1 µM	O=C(CN1C(=O)C2(OCCCO2)c2cc(Br)ccc21)Nc1ccc(C(=O)NO)cc1	1.37 µM	0.56 µM	5.4 µM	16.1 µM	18.3 µM	–
> 50 µM	–	–	–	–	–	–	–	O=C(CN1C(=O)C2(OCCCO2)c2cc(Br)ccc21)Nc1ccc(C(=O)O)cc1	–	–	–	–	–	–
0.28 µM	–	–	–	–	–	–	–	Cc1ccc2c(c1)C1(OCCO1)C(=O)N2CC(=O)Nc1ccc(C(=O)NO)cc1	–	–	–	–	–	–

The remaining lines, values behind:

SMILES	IC50 [1]	IC50 (PC-3)	IC50 (MDA-MB-231)	IC50 (K562)	IC50 (U-937)	IC50 (MCF7)	IC50 (HeLa)	IC50 (HCT-116)	IC50 [2]	IC50 (HEL)	IC50 [3]	IC50 [4]	IC50 [5]	other results
O=C(CN1C(=O)C2(OCCO2)c2cc(F)ccc21)Nc1ccc(C(=O)NO)cc1	0.19 µM	–	–	–	–	–	–	–	–	–	–	–	–	–
O=C(CCCCCCC(=O)Nc1ccccc1)NO [VORINOSTAT]	–	–	–	–	–	–	–	–	10.1 µM	–	–	–	–	T/C [6]: 75.53%; Activity (Mus musculus [7]): Non-toxic; Activity (Mus musculus [8]): Non-toxic
O=C(CN1C(=O)C2(OCCCCO2)c2cc(Cl)ccc21)Nc1ccc(C(=O)NO)cc1	0.0373 µM	11.6 µM	36.4 µM	7.23 µM	1.49 µM	25 µM	36.1 µM	42.4 µM	5.34 µM	1.29 µM	10.1 µM	25.3 µM	23.6 µM	–
COC(=O)c1ccc(NC(=O)CN2C(=O)C3(OCCCO3)c3cc(Br)ccc32)cc1	> 50 µM	–	–	–	–	–	–	–	–	–	–	–	–	–
O=C(CCCCCNC(=O)CN1C(=O)C2(OCCO2)c2cc(Br)ccc21)NO	0.67 µM	–	–	–	–	–	–	–	–	–	–	–	–	–
O=C(CCCNC(=O)CN1C(=O)C2(OCCO2)c2cc(Br)ccc21)NO	0.92 µM	–	–	–	–	–	–	–	–	–	–	–	–	–
O=C(CN1C(=O)C2(OCCO2)c2cc([N+](=O)[O-])ccc21)Nc1ccc(C(=O)NO)cc1	> 50 µM	–	–	–	–	–	–	–	–	–	–	–	–	–
O=C(CN1C(=O)C2(OCCCO2)c2cc(Cl)ccc21)Nc1ccc(C(=O)NO)cc1	0.0344 µM	21.9 µM	57.1 µM	5.32 µM	2.09 µM	28.4 µM	11.3 µM	41.9 µM	4.64 µM	1.25 µM	9.19 µM	10.1 µM	12.3 µM	–
O=C(CCCN1C(=O)C2(OCCCO2)c2cc(Br)ccc21)Nc1ccc(C(=O)NO)cc1	0.0194 µM	7.93 µM	126 µM	0.39 µM	0.22 µM	13.7 µM	22.2 µM	1.1 µM	0.58 µM	0.34 µM	0.42 µM	6.02 µM	21.4 µM	–
